Here are results for ten compounds from ChEMBL document CHEMBL1165965, “Synthesis and structure-activity relationships of 1,2,3,4-tetrahydropyrido[2,3-b]pyrazines as potent and selective inhibitors of the anaplastic lymphoma kinase” (Bioorg Med Chem, 2010).

In assay [1] the target is T1, Mitogen-activated protein kinase kinase kinase kinase 3 (Homo sapiens) (UniProt Q8IVH8).
T1 sequence (whole entry): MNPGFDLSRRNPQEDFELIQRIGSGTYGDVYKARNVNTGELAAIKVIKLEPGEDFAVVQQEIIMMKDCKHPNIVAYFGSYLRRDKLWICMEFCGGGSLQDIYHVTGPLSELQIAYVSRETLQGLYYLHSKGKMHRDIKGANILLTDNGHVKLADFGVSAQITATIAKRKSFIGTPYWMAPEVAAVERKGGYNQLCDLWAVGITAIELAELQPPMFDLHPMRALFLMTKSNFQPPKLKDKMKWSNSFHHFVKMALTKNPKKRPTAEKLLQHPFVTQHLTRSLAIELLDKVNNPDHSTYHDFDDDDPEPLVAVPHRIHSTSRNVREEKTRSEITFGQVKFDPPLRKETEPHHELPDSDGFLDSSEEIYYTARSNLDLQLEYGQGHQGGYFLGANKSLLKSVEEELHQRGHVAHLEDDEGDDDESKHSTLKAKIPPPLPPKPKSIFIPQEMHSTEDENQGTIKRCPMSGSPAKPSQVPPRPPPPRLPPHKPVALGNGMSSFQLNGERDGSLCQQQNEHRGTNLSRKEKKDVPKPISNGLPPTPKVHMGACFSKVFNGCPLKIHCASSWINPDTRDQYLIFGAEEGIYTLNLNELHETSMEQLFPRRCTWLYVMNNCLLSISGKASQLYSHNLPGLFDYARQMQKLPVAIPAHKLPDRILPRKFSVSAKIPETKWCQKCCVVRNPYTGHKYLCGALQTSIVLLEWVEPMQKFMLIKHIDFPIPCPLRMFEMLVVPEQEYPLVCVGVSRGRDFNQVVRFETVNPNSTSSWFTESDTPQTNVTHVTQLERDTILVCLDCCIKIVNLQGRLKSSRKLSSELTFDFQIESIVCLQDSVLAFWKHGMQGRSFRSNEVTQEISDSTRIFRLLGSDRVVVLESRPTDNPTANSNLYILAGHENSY
In words: Inhibition of MAP4K3 at 1 uM. The method, boiled down: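 Single-concentration screen on the Ambit KINOMEscan platform, run against a panel of 250–400 kinases. Per-kinase inhibition was also summarized as S(90), the fraction of kinases inhibited by more than 90%.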

Assay [2] addresses Cyclin-dependent kinase 18 (Homo sapiens) (UniProt Q07002). Description: Inhibition of PCTK3 at 1 uM.
Assay [3] has as its target T2, Serine/threonine-protein kinase LATS2 (Homo sapiens) (UniProt Q9NRM7).
T2 sequence (whole entry): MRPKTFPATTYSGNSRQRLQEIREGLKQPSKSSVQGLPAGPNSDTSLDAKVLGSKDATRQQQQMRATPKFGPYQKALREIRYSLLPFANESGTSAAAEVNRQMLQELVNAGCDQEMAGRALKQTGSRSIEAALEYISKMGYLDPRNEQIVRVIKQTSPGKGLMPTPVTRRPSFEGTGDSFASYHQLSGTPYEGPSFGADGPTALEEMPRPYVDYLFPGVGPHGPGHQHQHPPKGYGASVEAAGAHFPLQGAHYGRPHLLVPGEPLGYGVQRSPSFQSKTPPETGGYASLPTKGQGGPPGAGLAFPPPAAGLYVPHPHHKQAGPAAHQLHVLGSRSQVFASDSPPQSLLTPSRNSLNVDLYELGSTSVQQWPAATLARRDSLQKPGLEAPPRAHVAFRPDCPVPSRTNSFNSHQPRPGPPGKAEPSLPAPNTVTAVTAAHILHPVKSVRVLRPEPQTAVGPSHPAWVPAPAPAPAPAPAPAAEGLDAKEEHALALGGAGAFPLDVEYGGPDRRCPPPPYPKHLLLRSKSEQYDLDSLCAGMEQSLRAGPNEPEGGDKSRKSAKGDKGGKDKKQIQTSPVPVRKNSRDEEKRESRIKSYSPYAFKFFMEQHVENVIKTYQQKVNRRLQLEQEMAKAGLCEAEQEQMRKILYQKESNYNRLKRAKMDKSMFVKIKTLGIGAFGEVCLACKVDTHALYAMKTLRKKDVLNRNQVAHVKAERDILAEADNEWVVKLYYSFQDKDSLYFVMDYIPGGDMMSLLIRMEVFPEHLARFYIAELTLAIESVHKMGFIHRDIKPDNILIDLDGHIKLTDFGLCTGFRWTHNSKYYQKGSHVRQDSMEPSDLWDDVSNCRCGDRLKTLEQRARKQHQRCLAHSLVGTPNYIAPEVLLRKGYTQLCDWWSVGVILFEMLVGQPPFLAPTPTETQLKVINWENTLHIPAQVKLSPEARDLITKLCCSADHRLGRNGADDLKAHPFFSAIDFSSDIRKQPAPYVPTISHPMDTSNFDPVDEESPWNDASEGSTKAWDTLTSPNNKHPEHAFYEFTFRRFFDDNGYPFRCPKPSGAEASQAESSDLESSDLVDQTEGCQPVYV
Description: Inhibition of LATS2 at 1 uM.

Assay [4] deals with Serine/threonine-protein kinase 24 (Homo sapiens) (UniProt Q9Y6E0). In words: Inhibition of MST3 at 1 uM.
Assay [5] deals with Dual specificity protein kinase CLK1 (Homo sapiens) (UniProt P49759). In words: Inhibition of CLK1 at 1 uM. In short, it runs like this: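 Ambit KINOMEscan screen at a single concentration across a 250–400 kinase panel, recorded as percent inhibition. Selectivity was expressed as S(90), the fraction of kinases inhibited >90%.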
Assay [6] has as its target ALK tyrosine kinase receptor (Homo sapiens, UniProt Q9UM73). Description: Inhibition of ALK at 1 uM.
In assay [7] the target is Ribosomal protein S6 kinase alpha-2 (Homo sapiens) (UniProt Q15349). In words: Inhibition of RPS6KA2 C-terminal domain2 at 1 uM.
The target of assay [8] is Mitogen-activated protein kinase kinase kinase 20 (Homo sapiens) (UniProt Q9NYL2). Description: Inhibition of ZAK at 1 uM.
Assay [9] concerns the target Casein kinase II subunit alpha (Homo sapiens) (UniProt P68400). In words: Inhibition of CSNK2A1 at 1 uM. In short, it runs like this: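 Single-concentration screen using Ambit Bioscience KINOMEscan technology across a panel of 250–400 kinases. Per-kinase inhibition from this screen was summarized as S(90), the fraction of kinases inhibited by more than 90%.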
Assay [10] addresses Serine/threonine-protein kinase OSR1 (Homo sapiens) (UniProt O95747). In words: Inhibition of OSR1 at 1 uM.
In assay [11] the target is Dual specificity mitogen-activated protein kinase kinase 2 (Homo sapiens) (UniProt P36507). Description: Inhibition of MEK2 at 1 uM.
Chain of Dual specificity mitogen-activated protein kinase kinase 2 (Homo sapiens) (P36507 whole entry): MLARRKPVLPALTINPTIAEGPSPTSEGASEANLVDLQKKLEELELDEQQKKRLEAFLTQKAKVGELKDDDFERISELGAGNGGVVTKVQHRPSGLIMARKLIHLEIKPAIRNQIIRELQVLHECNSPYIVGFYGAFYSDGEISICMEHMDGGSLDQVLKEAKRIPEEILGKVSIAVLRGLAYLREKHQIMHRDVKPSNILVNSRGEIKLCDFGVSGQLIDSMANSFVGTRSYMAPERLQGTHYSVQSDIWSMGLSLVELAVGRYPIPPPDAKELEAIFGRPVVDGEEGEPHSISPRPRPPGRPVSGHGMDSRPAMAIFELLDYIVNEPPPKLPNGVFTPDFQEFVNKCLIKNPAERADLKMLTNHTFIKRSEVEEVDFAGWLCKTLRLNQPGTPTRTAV

Chain of Mitogen-activated protein kinase kinase kinase 20 (Homo sapiens) (Q9NYL2 2-800 limits assumed): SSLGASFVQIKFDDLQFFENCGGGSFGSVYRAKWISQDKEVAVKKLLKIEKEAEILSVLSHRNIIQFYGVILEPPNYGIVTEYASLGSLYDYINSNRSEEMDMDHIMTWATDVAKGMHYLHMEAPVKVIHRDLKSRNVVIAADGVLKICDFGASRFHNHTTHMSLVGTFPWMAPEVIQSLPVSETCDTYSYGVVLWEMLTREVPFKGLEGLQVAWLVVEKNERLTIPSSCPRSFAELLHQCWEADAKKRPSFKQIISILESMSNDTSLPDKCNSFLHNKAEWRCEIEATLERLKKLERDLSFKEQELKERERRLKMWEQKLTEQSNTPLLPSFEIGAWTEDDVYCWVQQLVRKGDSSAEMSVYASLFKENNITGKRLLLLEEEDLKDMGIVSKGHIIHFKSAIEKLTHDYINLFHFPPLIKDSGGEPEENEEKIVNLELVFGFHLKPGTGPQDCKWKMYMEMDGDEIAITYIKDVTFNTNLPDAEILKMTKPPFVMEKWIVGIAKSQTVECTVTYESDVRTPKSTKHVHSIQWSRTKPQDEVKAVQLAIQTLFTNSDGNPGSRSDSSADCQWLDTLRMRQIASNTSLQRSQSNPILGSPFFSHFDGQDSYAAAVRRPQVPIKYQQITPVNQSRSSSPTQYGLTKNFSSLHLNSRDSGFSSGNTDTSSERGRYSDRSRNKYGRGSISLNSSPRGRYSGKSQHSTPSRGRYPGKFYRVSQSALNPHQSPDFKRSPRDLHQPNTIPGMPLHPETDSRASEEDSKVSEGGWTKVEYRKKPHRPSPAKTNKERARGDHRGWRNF
Chain of Serine/threonine-protein kinase 24 (Homo sapiens) (Q9Y6E0 whole entry, looked up): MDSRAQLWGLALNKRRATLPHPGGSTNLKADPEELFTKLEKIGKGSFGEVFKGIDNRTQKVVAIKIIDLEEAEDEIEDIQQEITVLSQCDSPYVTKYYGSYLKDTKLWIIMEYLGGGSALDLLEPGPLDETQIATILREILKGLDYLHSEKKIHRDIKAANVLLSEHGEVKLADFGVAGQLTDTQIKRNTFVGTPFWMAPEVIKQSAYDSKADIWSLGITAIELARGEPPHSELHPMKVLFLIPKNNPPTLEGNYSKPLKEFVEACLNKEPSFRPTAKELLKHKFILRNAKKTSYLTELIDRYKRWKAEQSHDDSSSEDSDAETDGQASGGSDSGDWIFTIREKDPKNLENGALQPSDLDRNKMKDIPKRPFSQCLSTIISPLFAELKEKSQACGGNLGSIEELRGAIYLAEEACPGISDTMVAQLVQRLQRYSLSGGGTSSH
Chain of Dual specificity protein kinase CLK1 (Homo sapiens) (P49759 whole entry, looked up): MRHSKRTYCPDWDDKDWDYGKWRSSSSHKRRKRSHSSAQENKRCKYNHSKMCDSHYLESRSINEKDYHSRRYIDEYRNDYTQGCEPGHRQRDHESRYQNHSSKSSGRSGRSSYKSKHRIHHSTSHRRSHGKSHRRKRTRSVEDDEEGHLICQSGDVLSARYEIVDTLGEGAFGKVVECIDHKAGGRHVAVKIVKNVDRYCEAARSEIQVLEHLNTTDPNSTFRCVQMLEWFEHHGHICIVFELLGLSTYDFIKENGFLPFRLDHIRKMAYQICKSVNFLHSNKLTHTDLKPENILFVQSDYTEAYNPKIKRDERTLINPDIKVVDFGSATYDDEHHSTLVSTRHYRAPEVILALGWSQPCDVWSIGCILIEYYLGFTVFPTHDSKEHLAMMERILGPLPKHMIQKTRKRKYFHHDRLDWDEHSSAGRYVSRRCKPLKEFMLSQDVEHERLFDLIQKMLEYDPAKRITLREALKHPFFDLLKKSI
Chain of Casein kinase II subunit alpha (Homo sapiens) (P68400 whole entry, looked up): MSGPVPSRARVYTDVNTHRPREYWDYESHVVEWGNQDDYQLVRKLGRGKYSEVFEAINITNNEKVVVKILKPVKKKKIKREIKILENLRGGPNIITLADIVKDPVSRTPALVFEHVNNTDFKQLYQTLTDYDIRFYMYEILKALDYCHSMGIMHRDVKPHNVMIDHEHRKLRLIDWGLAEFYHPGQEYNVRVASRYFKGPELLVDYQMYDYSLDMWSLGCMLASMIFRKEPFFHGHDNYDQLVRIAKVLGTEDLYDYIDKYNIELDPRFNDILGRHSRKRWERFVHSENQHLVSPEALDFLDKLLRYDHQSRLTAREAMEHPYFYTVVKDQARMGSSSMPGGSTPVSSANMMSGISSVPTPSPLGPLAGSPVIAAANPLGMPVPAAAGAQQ
Chain of Ribosomal protein S6 kinase alpha-2 (Homo sapiens) (Q15349 whole entry, the tested form may be a part): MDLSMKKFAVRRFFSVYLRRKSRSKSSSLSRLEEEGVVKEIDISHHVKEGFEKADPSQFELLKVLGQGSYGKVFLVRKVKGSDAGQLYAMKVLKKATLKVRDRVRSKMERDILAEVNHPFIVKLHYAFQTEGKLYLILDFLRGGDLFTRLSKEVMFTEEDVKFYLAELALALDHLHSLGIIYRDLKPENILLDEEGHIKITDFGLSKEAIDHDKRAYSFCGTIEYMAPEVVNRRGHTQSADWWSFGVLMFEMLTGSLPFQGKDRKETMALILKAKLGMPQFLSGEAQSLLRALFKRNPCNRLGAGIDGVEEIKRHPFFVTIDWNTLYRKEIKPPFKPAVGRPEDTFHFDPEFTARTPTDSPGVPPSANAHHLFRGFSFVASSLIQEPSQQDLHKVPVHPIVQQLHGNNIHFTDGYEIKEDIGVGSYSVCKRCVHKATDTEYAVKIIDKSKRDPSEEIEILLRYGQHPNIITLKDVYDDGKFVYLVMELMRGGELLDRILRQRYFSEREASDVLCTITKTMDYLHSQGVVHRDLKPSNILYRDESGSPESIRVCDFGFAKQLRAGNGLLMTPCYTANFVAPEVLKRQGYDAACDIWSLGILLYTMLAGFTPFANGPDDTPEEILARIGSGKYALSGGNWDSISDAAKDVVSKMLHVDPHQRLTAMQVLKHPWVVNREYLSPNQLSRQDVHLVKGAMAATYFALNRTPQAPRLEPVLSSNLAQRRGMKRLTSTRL
Chain of ALK tyrosine kinase receptor (Q9UM73 19-1620 limits assumed): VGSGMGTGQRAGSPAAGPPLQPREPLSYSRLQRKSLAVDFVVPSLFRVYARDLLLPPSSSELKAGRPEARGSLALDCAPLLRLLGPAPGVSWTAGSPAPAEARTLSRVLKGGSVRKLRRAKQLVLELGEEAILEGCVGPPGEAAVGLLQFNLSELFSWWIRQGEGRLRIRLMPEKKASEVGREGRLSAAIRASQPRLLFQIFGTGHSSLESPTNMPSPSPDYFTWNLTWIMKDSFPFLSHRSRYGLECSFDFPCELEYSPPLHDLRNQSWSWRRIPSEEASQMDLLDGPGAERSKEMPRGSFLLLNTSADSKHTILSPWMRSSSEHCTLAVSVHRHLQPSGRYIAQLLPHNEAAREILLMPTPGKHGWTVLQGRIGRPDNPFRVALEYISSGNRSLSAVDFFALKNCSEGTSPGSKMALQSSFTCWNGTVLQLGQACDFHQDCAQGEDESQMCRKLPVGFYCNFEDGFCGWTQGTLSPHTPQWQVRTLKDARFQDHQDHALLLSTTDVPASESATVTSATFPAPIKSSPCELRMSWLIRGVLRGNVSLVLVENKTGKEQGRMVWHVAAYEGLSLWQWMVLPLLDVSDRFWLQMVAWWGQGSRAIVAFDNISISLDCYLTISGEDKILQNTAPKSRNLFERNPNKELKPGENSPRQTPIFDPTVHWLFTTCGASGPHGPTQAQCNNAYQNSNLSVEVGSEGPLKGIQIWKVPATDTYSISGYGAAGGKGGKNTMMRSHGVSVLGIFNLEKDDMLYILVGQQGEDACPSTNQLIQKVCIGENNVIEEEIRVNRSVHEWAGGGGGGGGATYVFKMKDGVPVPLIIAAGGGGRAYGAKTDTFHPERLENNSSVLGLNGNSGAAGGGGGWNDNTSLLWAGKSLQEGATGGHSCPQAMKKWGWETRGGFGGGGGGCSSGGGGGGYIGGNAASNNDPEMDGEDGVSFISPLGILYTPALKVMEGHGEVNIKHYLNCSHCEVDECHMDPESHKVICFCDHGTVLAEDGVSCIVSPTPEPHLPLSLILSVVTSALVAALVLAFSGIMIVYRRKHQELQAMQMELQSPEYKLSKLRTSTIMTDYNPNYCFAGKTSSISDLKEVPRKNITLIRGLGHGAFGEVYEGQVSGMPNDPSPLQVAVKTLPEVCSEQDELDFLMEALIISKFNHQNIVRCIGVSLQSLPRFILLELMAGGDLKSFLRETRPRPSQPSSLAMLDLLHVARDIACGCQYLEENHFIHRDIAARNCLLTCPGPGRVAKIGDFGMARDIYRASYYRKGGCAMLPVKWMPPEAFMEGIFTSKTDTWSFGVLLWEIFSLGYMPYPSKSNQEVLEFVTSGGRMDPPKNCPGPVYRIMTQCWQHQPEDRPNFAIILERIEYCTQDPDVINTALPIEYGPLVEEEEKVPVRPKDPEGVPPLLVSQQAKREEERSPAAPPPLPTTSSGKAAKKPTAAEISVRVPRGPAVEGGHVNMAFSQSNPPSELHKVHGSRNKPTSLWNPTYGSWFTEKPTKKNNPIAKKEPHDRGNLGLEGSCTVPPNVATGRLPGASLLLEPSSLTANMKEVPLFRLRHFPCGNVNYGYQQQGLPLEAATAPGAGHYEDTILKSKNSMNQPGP

Regarding `FC(F)(F)c1ccc(Cl)cc1CN1CCNc2ncc(-c3ccnc(N4CCNCC4)c3)cc21`, the inhibition in [1] is 70%; in assay [2], less than 50%; in [3], less than 50%; in assay [4], less than 50%; in [5] it was less than 50%; in assay [6] it was 99%. Besides, the inhibition in assay [7], in [8], in assay [9], in assay [10] and in assay [11] was less than 50% each time.

For `CN1CCN(c2ccc(-c3cnc4c(c3)N(Cc3cc(F)ccc3F)CCN4)cn2)CC1`, the inhibition was less than 50% in assay [1]; less than 50% in [2]; less than 50% in [3]; less than 50% in assay [4]; less than 50% in assay [5]; 96.7% in [6]. For the same compound, the inhibition in [7], in assay [8], in assay [9], in assay [10] and in assay [11] was less than 50% each time.

Regarding `CN1CCN(c2ccc(-c3cnc4c(c3)N(Cc3cc(Cl)ccc3Cl)CCN4)cn2)CC1`, the inhibition in [1] is less than 50%; in assay [2] it was less than 50%; in assay [3], less than 50%; in [4] it was less than 50%; in assay [5] it was less than 50%; in [6], 98%. The inhibition in assay [7], in [8], in assay [9], in [10] and in assay [11] was less than 50% throughout.

For the compound `O=C(O)c1ccc(-c2cnc3c(c2)N(Cc2cc(Cl)ccc2C(F)(F)F)CCN3)cc1`, the inhibition in assay [1], in assay [5], in [6], in assay [7] and in assay [9] was less than 50% throughout.

Consider `CN1CCN(c2ccc(-c3cnc4c(c3)N(Cc3cc(Cl)ccc3C(F)(F)F)CCN4)cn2)CC1`, for which the inhibition is less than 50% in assay [1]; less than 50% in assay [2]; less than 50% in assay [3]; less than 50% in assay [4]; less than 50% in assay [5]; 98% in assay [6]. Also, the inhibition in [7], in assay [8], in [9], in assay [10] and in assay [11] was less than 50% throughout.

In the case of `COC1CCN(C(=O)c2ccc(-c3cnc4c(c3)N(Cc3cc(Cl)ccc3C(F)(F)F)CCN4)cc2)CC1`, the inhibition in assay [1] was less than 50%; in assay [5] it was less than 50%; in [6], 85.6%; in assay [7], less than 50%; in assay [9] it was less than 50%.

On to `O=C(c1ccc(-c2cnc3c(c2)N(Cc2cc(Cl)ccc2C(F)(F)F)CCN3)cc1)N1CCC(N2CCCC2)CC1`, for which the inhibition is less than 50% in assay [1]; less than 50% in [5]; 83.4% in [6]; less than 50% in [7]; less than 50% in assay [9].

Take `CN1CCN(c2ccc(-c3cnc4c(c3)N(Cc3c(F)ccc(F)c3Cl)CCN4)cn2)CC1`: the inhibition in [1] was 91%; in assay [2], less than 50%; in assay [3], less than 50%; in assay [4], less than 50%; in [5], less than 50%; in [6], 97%. The inhibition in assay [7], in assay [8], in assay [9], in assay [10] and in [11] was less than 50% in each case.

On to `O=C(c1ccc(-c2cnc3c(c2)N(Cc2cc(Cl)ccc2C(F)(F)F)CCN3)cc1)N1CCCCC1`, for which the inhibition in assay [1], in [5], in assay [6], in assay [7] and in assay [9] was less than 50% in each case.

`CC(=O)N1CCN(c2cc(-c3cnc4c(c3)N(Cc3cc(Cl)ccc3C(F)(F)F)CCN4)ccn2)CC1`: the inhibition in [1] is less than 50%; in assay [2], less than 50%; in assay [3] it was less than 50%; in assay [4], less than 50%; in [5], less than 50%; in [6], 98%. Moreover, the inhibition in [7], in [8], in assay [9], in [10] and in assay [11] was less than 50% throughout.
